Published values gathered from unrelated publications.
Each line is one published result; the experiments were not run side by side.
Target: TRAF2 and NCK-interacting protein kinase (TNIK, Homo sapiens, UniProt Q9UKE5)

O=C(NCC1CCOCC1)c1n[nH]cc1NC(=O)c1c(F)cccc1F — remaining binding (binding, competition with immobilised ligand; 1 µM): 84%
CN([C@@H]1CCc2c(CC(=O)O)c3cc(S(C)(=O)=O)ccc3n2C1)S(=O)(=O)c1ccc(F)cc1 — remaining binding (cell-free assay, competition with immobilised ligand; 1 µM): 100%
c1cnn2ncc(-c3ccnc(N4CCC45COC5)n3)c2c1 — remaining binding (binding; 1 µM): 72%
CS(=O)(=O)N1CCCC(NC(=O)[C@H](CCC2CCCCC2)NC(=O)c2ccc(CNc3ncnc4c3nnn4-c3ccccc3)cc2)C1 (stereo partly drawn) — remaining binding (binding, competition with immobilised ligand; 1 µM): 45%
C[C@H]1CCN(c2nccc(-c3cnn4ncccc34)n2)C1 — remaining binding (binding; 1 µM): 100%
Cc1cc(C)c(-n2ccn3nc(-c4cccnc4)cc23)cc1NC(=O)c1cc(C#N)cc(S(F)(F)(F)(F)F)c1 — remaining binding (cell-free assay, competition with immobilised ligand; 0.1 µM): 97.4%
CC1CCCN1c1nccc(-c2cnn3ncccc23)n1 (stereo not drawn) — remaining binding (binding; 1 µM): 95%
CCN1CCN(Cc2ccc(C(=O)Nc3ccc(C)c(Oc4ccc5c(c4)CC(=O)N5)c3)cc2C(F)(F)F)CC1 — remaining binding (binding, competition with immobilised ligand; 1 µM): 79%
O=C(c1ccc(Nc2ncc(Cl)c(-c3ccc(Cl)s3)n2)cc1)N1CCC(N2CCCC2)CC1 — remaining binding (binding, competition with immobilised ligand; 1 µM): 43%
N[C@H]1CCN(c2nccc(-c3cnn4ncccc34)n2)C1 — remaining binding (binding; 1 µM): 80%
O=C(Nc1cccnn1)N1CCC(=Cc2cccc(Oc3ccc(C(F)(F)F)cn3)c2)CC1 — remaining binding (cell-free assay, competition with immobilised ligand; 1 µM): 100%
CN(C)c1nccc(-c2cnc3ncccn23)n1 — remaining binding (binding; 1 µM): 84%
FC(F)(F)Oc1cccc(-c2cnc3ccc(-c4ccncc4)nn23)c1 — remaining binding (binding, competition with immobilised ligand; 5 µM): 29%
COc1ccnn2ncc(-c3ccnc(N(C)C)n3)c12 — remaining binding (binding; 1 µM): 63%
c1cncc(-c2cccc(Nc3nccc(NC4CCCCC4)n3)c2)c1 — remaining binding (binding, competition with immobilised ligand; 10 µM): 33%
COc1cnc(Nc2cccc(S(N)(=O)=O)c2)nc1N1CCN(c2ccccc2)C(=O)C1 — remaining binding (binding, competition with immobilised ligand; 1 µM): 76%
CCC(=O)N[C@@H]1CC[C@H](C(=O)N(C)c2ccc(-c3nc4ccccc4o3)cc2)C1 — remaining binding (cell-free assay, competition with immobilised ligand; 1 µM): 100%
O=C(NCCCN1CCOCC1)c1ccc(Nc2ncc(Cl)c(-c3ccc(Cl)s3)n2)cc1 — remaining binding (binding, competition with immobilised ligand; 1 µM): 44%
Nc1ncc2c(n1)-c1c([nH]c3ccc(C#CC4CC4)cc13)CCCC2 — remaining binding (binding, competition with immobilised ligand; 1 µM): 42%
CNC(=O)Nc1ccc2c(c1)CC[C@@]21OC(=O)N(CC(=O)N(Cc2ccc(F)cc2)[C@@H](C)C(F)(F)F)C1=O — remaining binding (cell-free assay, competition with immobilised ligand; 1 µM): 93%
O=C(c1ccc(Nc2nccc(-c3cc4ccccc4s3)n2)cc1)N1CCC(N2CCCC2)CC1 — remaining binding (binding, competition with immobilised ligand; 1 µM): 79%
